Assay [1] relates to Staphylococcus aureus. In words: Antibacterial activity against Staphylococcus aureus ATCC 29213 by CLSI method. It is filed as functional.
The test system of assay [2] is Staphylococcus aureus. In words: Antibacterial activity against methicillin-resistant Staphylococcus aureus USA300 by CLSI method. The format is functional.
In assay [3] the test system is Staphylococcus aureus. In words: Antibacterial activity against cystic fibrosis isolate Staphylococcus aureus by CLSI method. The format is functional.
For assay [4], the target named is DNA gyrase (Staphylococcus aureus, UniProt P0A0K8+P20831). In words: Inhibition of Staphylococcus aureus Gyrase supercoiling activity assessed as reduction in supercoiling pBR322 DNA by measuring relaxation by bromophenol blue staining based TAE gel method. It is filed as protein-complex assay.
For the next assay, the target named is Topoisomerase IV (Staphylococcus aureus, UniProt P0C1S7+P0C1U9). In words: Inhibition of Staphylococcus aureus topoisomerase IV decatenation activity using kDNA as substrate by ethidium bromide/bromophenol blue staining based agarose gel electrophoresis analysis. The format is protein-complex assay.
Assay [5] deals with Staphylococcus aureus. In words: Selectivity index, ratio of IC50 for inhibition of Staphylococcus aureus topoisomerase IV decatenation activity to IC50 for inhibition of Staphylococcus aureus DNA gyrase supercoiling activity. An outline of the steps:
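Both IC50s were measured in gel-based assays with S. aureus enzymes: supercoiling inhibition for DNA gyrase and decatenation inhibition for TopoIV. The ratio is TopoIV IC50 divided by gyrase IC50.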

Assay [6] has as its system Staphylococcus aureus. In words: Antibacterial activity against Staphylococcus aureus 3527 by CLSI method. It is filed as functional.
Assay [7] has as its system Staphylococcus aureus. In words: Antibacterial activity against Staphylococcus aureus harbouring GyrA D83N mutant by CLSI method. It is filed as functional.
The target of assay [8] is DNA gyrase (Staphylococcus aureus, UniProt P0A0K8+P20831, D83N). In words: Inhibition of Staphylococcus aureus DNA Gyrase D83N mutant assessed as reduction in supercoiling pBR322 DNA by measuring relaxation by bromophenol blue staining based TAE gel method.
Assay [9] can be described thus: Growth inhibition of human K/VP.5 cells incubated for 48 hrs by NBTI cell counting analysis. It is filed as functional. Conditions: K562, 48 h.

The term MIC denotes the lowest concentration that inhibits growth of the organism. Lower therefore signals a more susceptible organism. Broadly, the IC50 is the concentration that inhibits the measured activity by half.

Molecules are shown by their SMILES. Converted amounts (≈) assume the structure as drawn.

On to `COc1ccc2ncc(F)c(C[C@H](O)[C@H]3OC[C@H](NCc4ccc(C)cc4)CO3)c2c1`, for which the MIC with Staphylococcus aureus [1] was found to be 0.25 µg/mL (≈ 0.586 µM); in the assay with Staphylococcus aureus [2], 0.5 µg/mL (≈ 1.17 µM); in the assay with Staphylococcus aureus [3] it was 0.25 µg/mL (≈ 0.586 µM); in the assay with Staphylococcus aureus [6] it was 0.5 µg/mL (≈ 1.17 µM); against Staphylococcus aureus [7] it was 8 µg/mL (≈ 18.8 µM). For the same compound, the 50% inhibitory concentration (IC50) was 0.014 µM on DNA gyrase [4] and 4.1 µM on Topoisomerase IV. Further, the Ratio IC50 in the assay with Staphylococcus aureus [5] was determined as 294.
Turning to `COc1ccc2ncc(F)c(C[C@H](O)[C@H]3OC[C@H](NCc4ccc(C)cc4)CO3)c2n1`, the MIC in the assay on Staphylococcus aureus [1] is 0.125 µg/mL (≈ 0.292 µM); in the assay on Staphylococcus aureus [2], at most 0.25 µg/mL; against Staphylococcus aureus [3], 0.25 µg/mL (≈ 0.585 µM); in the assay with Staphylococcus aureus [6], at most 0.25 µg/mL; with Staphylococcus aureus [7] it was 8 µg/mL (≈ 18.7 µM). In addition, the IC50 came to 0.16 µM on DNA gyrase [4], 2.7 µM at Topoisomerase IV, 6.5 µM on DNA gyrase [8] and 46.9 µM in assay [9].
As for `COc1ccc2ncc(F)c(C[C@H](O)[C@H]3OC[C@H](NCc4cc5c(nn4)OCCO5)CO3)c2n1`, the MIC in the assay with Staphylococcus aureus [1] was 0.125 µg/mL (≈ 0.264 µM); against Staphylococcus aureus [2] it was 0.25 µg/mL (≈ 0.528 µM); in the assay on Staphylococcus aureus [3], 0.25 µg/mL (≈ 0.528 µM); with Staphylococcus aureus [6], 0.25 µg/mL (≈ 0.528 µM); with Staphylococcus aureus [7], 2 µg/mL (≈ 4.22 µM). Besides, the IC50 at DNA gyrase [4] was 32 µM; on Topoisomerase IV, 4.8 µM; on DNA gyrase [8], 47 µM; in assay [9], over 200 µM.
Turning to `COc1ccc2ncc(F)c(C(O)C[C@H]3OC[C@H](NCc4ccc(Cl)c(Cl)c4)CO3)c2c1` (mixture of isomers), the MIC is at most 0.25 µg/mL in the assay with Staphylococcus aureus [1]; 0.5 µg/mL (≈ 1.04 µM) against Staphylococcus aureus [2]; 0.5 µg/mL (≈ 1.04 µM) in the assay with Staphylococcus aureus [3]; at most 0.25 µg/mL in the assay on Staphylococcus aureus [6]; 4 µg/mL (≈ 8.31 µM) in the assay on Staphylococcus aureus [7]. In addition, the IC50 on DNA gyrase [4] stood at 0.16 µM; at Topoisomerase IV it was 8.1 µM; in [9], 24.5 µM.
In the case of `COc1ccc2ncc(F)c(C[C@H](O)[C@H]3OC[C@H](NCc4cc5c(cn4)OCS5)CO3)c2n1`, the MIC against Staphylococcus aureus [1] worked out at 0.06 µg/mL (≈ 0.126 µM); in the assay on Staphylococcus aureus [2], 0.125 µg/mL (≈ 0.263 µM); against Staphylococcus aureus [3], 0.25 µg/mL (≈ 0.527 µM); in the assay with Staphylococcus aureus [6], 0.125 µg/mL (≈ 0.263 µM); against Staphylococcus aureus [7], 1 µg/mL (≈ 2.11 µM). Further, the IC50 on DNA gyrase [4] was 0.099 µM; on Topoisomerase IV, 0.43 µM; on DNA gyrase [8] it was 5.9 µM; in assay [9], 118 µM.
With `COc1ccc2ncc(F)c(C(O)C[C@H]3OC[C@H](NCc4cc5c(cn4)OCCO5)CO3)c2c1` (mixture of isomers), the minimum inhibitory concentration (MIC) in the assay with Staphylococcus aureus [1] is 0.5 µg/mL (≈ 1.06 µM); in the assay on Staphylococcus aureus [2], 1 µg/mL (≈ 2.12 µM); against Staphylococcus aureus [3], 0.5 µg/mL (≈ 1.06 µM); against Staphylococcus aureus [6] it was 1 µg/mL (≈ 2.12 µM); against Staphylococcus aureus [7] it was 16 µg/mL (≈ 33.9 µM). Further, the concentration for half-maximal inhibition (IC50) against Topoisomerase IV is 14 µM; in assay [9], over 100 µM.
Consider `COc1ccc2ncc(F)c(C(O)C[C@H]3OC[C@H](NCc4ccc(C)cc4)CO3)c2c1` (mixture of isomers), for which the minimal inhibitory concentration (MIC) against Staphylococcus aureus [1] was 0.125 µg/mL (≈ 0.293 µM); in the assay with Staphylococcus aureus [2], 0.5 µg/mL (≈ 1.17 µM); in the assay on Staphylococcus aureus [3], 0.5 µg/mL (≈ 1.17 µM); against Staphylococcus aureus [6], 0.5 µg/mL (≈ 1.17 µM); in the assay with Staphylococcus aureus [7], 16 µg/mL (≈ 37.5 µM). The IC50 on DNA gyrase [4] was 0.11 µM; on Topoisomerase IV, 14 µM; in [9], 21.7 µM.
On to `COc1ccc2ccc(F)c(C[C@H](O)[C@H]3OC[C@H](NCc4cc5c(cn4)OCCO5)CO3)c2n1`, for which the minimum inhibitory concentration (MIC) with Staphylococcus aureus [1] is 0.125 µg/mL (≈ 0.265 µM); against Staphylococcus aureus [2], 0.25 µg/mL (≈ 0.53 µM); in the assay with Staphylococcus aureus [3] it was 0.125 µg/mL (≈ 0.265 µM); against Staphylococcus aureus [6], 0.125 µg/mL (≈ 0.265 µM); against Staphylococcus aureus [7], 2 µg/mL (≈ 4.24 µM). For the same compound, the IC50 at DNA gyrase [4] stood at 0.013 µM; on Topoisomerase IV, 0.87 µM. Moreover, in the assay on Staphylococcus aureus [5], the Ratio IC50 is 67.
On to `COc1ccc2ncc(F)c(C(O)C[C@H]3OC[C@H](NCc4ccc(Cl)c(Cl)c4)CO3)c2n1` (mixture of isomers), for which the minimum inhibitory concentration (MIC) in the assay on Staphylococcus aureus [1] is 0.125 µg/mL (≈ 0.259 µM); in the assay on Staphylococcus aureus [2] it was 0.25 µg/mL (≈ 0.518 µM); with Staphylococcus aureus [3], 0.25 µg/mL (≈ 0.518 µM); in the assay on Staphylococcus aureus [6] it was at most 0.25 µg/mL; in the assay on Staphylococcus aureus [7], 4 µg/mL (≈ 8.29 µM). The IC50 at DNA gyrase [4] is 0.22 µM; against Topoisomerase IV, 0.6 µM. Also, the Ratio IC50 in the assay on Staphylococcus aureus [5] is 2.7.
Take `COc1ccc2ncc(F)c(C[C@H](O)[C@H]3OC[C@H](NCc4ccc(Cl)c(Cl)c4)CO3)c2c1`: the MIC against Staphylococcus aureus [1] amounted to 0.125 µg/mL (≈ 0.26 µM); with Staphylococcus aureus [2], 0.25 µg/mL (≈ 0.519 µM); against Staphylococcus aureus [3], 0.5 µg/mL (≈ 1.04 µM); in the assay on Staphylococcus aureus [6], 0.25 µg/mL (≈ 0.519 µM); with Staphylococcus aureus [7] it was 4 µg/mL (≈ 8.31 µM). Besides, the IC50 at DNA gyrase [4] was 0.056 µM; against Topoisomerase IV, 1.3 µM. Besides, the Ratio IC50 in the assay on Staphylococcus aureus [5] came to 24.

The record behind these values is ChEMBL document CHEMBL4837261, “Optimization of TopoIV Potency, ADMET Properties, and hERG Inhibition of 5-Amino-1,3-dioxane-Linked Novel Bacterial Topoisomerase Inhibitors: Identification of a Lead with In Vivo Efficacy against MRSA” (J Med Chem, 2021).
